Assays:
mice liver slices = assay: In vitro uptake of TDE in mice liver slices; assay type: in vitro ADME, Kunming mice; details: mice liver slices, TDE 10 μmol/L
Summary of the method: (§1)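 Kunming mice (20–25 g, fasted 12 h) were anaesthetised with urethane, and kidney or liver was decapsulated into ice-cold oxygenated buffer at pH 7.5. Slices of about 30 mg were preincubated 5 min under carbogen at 4 or 37 °C. They were then incubated with 10 μmol/L test compound for 5, 10 or 30 min, with or without reference OAT1/OAT3 or OATP inhibitors or co-ingredients. Slices were then washed, blotted, weighed and homogenised, then extracted with methanol and an internal standard for HPLC–MS.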

mOatp1b2 = assay: qRT-PCR of mOatp1b2 mRNA in liver of treated mice; assay type: in vivo; details: mice given 20 mg/kg TDE with 20 mg/kg IPT, ISP or 200 mg/kg AD extract, 4 h
hOAT1 [1] = target: T1, hOAT1 (Homo sapiens, UniProt Q4U2R8); assay: Cellular uptake in MDCK-hOAT1 vs Mock cells; assay type: in vitro ADME; details: 100 μmol/L, substrate if >2-fold of wild type
T1 sequence (Q4U2R8 1-563): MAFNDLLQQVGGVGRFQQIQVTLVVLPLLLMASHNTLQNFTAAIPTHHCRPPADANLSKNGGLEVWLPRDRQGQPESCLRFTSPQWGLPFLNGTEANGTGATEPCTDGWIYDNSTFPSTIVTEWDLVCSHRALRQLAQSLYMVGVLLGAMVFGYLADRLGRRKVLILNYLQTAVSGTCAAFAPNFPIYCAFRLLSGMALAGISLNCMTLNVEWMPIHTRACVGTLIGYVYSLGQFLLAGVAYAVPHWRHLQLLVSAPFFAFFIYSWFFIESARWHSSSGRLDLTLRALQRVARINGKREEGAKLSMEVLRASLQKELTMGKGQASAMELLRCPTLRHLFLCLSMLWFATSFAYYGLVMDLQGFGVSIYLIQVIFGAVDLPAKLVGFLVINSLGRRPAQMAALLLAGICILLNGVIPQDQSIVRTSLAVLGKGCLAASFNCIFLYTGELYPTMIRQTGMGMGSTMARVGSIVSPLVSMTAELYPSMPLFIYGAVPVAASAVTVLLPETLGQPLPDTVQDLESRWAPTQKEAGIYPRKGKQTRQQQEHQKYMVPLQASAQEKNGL
Summary of the method: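 Transfected cells and matching Mock cells were seeded at 2 × 10⁵ cells/mL and grown 2 days. After a DPBS (pH 7.4) wash and 10 min preincubation at 37 °C, cells took up 100 μmol/L test compound for 2–5 min at 37 °C. Uptake was stopped with three ice-cold DPBS washes, followed by methanol extraction and HPLC–MS. Values were normalised to BCA protein and compared with Mock.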

mice kidney slices = assay: In vitro uptake of TDE in mice kidney slices; assay type: in vitro ADME, Kunming mice; details: TDE 10 μmol/L
Summary of the method: as §1

hOATP1B3 = target: T2, hOATP1B3 (Homo sapiens, UniProt Q9NPD5); assay: Inhibition of 3H-ES uptake in HEK293-hOATP1B3 cells; assay type: in vitro ADME; details: 100 μmol/L IPT, ISP; 100 μg/mL AD extract; substrate 3H-ES
T2 sequence (Q9NPD5 1-702): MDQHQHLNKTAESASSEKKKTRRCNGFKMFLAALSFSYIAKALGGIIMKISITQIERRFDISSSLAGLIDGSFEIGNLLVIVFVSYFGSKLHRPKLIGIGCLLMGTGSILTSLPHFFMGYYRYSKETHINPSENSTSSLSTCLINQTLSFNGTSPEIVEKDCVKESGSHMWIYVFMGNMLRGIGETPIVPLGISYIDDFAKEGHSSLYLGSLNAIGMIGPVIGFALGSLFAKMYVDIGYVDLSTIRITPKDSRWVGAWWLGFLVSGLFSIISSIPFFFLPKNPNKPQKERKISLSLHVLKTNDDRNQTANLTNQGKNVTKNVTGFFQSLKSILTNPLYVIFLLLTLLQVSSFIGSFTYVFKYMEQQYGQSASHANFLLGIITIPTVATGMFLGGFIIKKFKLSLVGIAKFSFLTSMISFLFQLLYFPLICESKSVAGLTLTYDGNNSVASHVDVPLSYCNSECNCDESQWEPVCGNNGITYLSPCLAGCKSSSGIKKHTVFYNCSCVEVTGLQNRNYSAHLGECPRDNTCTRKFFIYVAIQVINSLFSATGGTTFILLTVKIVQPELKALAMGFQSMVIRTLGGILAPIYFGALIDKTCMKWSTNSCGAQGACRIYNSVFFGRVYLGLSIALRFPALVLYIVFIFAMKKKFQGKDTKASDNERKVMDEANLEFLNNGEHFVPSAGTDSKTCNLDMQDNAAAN
Summary of the method: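 HEK293 cells stably overexpressing the human transporter, grown in DMEM with 10% FBS and penicillin/streptomycin at 5% CO₂, then seeded in 24-well plates and used at confluence. Cells incubated at 37 °C for 2 min with 50 nmol/L ³H-estrone sulfate, with or without test compound or extract; final DMSO below 0.5%. Stopped by three cold DPBS washes, lysed in 0.1 mol/L NaOH, and counted by liquid scintillation (DPM).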

hOAT1 [2] = target: T1, hOAT1; assay: Inhibition of 14C-PAH uptake in MDCK-hOAT1 cells; assay type: in vitro ADME; details: for inhibition of the activity of hOAT1: 100 μmol/L IPT, ISP, 100 μg/mL AD extract, substrate 14C-PAH
Summary of the method: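 Test compounds were made as DMSO stocks (20 mmol/L, or 10 mg/mL for extract) and diluted in PBS to a final DMSO below 0.5%. Cells were exposed at 37 °C to probe plus or minus test compound. The probe was 5 μmol/L ¹⁴C-PAH for 5 min (hOAT1) or 50 nmol/L ³H-estrone sulfate for 2 min (hOAT3, hOATP2B1). Screens used 100 μmol/L (extract 100 mg/L); IC50 came from varied concentrations. Cells were then given three cold DPBS washes, lysed in 0.1 mol/L NaOH and read by scintillation counting. Data are mean ± SD, n = 3.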

Row | SMILES | effect on the uptake of TDE in liver slices (mice liver slices) | mRNA level of mOatp1b2 decreased to, compared to TDE alone (mOatp1b2) | accumulation in MDCK-hOAT1, fold higher than in MDCK-Mock (hOAT1 [1]) | effect on the uptake of TDE in kidney slices (mice kidney slices) | inhibition to hOATP1B3 (hOATP1B3) | IC50 (hOAT1 [2]) | inhibition of the activity of hOAT1 (hOAT1 [2])
1 | CC(C)=CCOc1c2occc2cc2ccc(=O)oc12 [IPT, imperatorin] | significant inhibition | 61% | ~4.92 fold | significant inhibition | weak or no inhibition | 31.7 µM | significantly inhibited
2 | CC(C)=CCOc1c2ccoc2cc2oc(=O)ccc12 [ISP, isoimperatorin] | significant inhibition | 50% | ~3.40 fold | significant inhibition | weak or no inhibition | 26.8 µM | significantly inhibited

— PMC7564327 (Acta Pharmaceutica Sinica. B, 2020)
